From PubChem BioAssay
KCNQ1 pot = potentiators or activators of KCNQ1 channel, primary screen, cell-based, thallium flux, high-throughput; Potassium voltage-gated channel subfamily KQT member 1 (Homo sapiens), P51787; CHO-K1 KCNQ1, thallium flux FluxOR fluorescence; stronger effect = higher value; B-score at 10 µM; hit rate 0.35% among 310,000; AID 2648, 2010;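 active = fluorescence ratio B-score, a plate-corrected score, at least three library SD, with initial intensity B-score within 5 SD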
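Assay system: CHO-K1 cells stably expressing KCNQ1. Medium: assay buffer for compound exposure, DMSO matched across wells. Timing: 37 °C overnight plating, 90-min dark dye load, 20-min compound pretreatment. Signal: kinetic FluxOR fluorescence, 10 s baseline plus 110 s post-stimulus.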
Kir21 block = inhibitors of mouse Kir2.1 inward-rectifier potassium channel; hit rate 0.85% among 310,000; HEK293-Kir2.1, FluxOR thallium flux fluorescence; stronger effect = lower value; B-score at 10 µM;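 active = fluorescence ratio B-score at or below minus 3 SD of library scores, with starting-brightness B-score within 2 SD, cut at about -4.2 in these data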;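 note: channel flux triggered by added potassium and thallium sulfate stimulus; B-score of peak minus minimum fluorescence over baseline after thallium stimulus; more negative B-score means stronger Kir2.1 block with less thallium influx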
KCNK9 inh = KCNK9 potassium channel inhibitors, primary screen, HEK293 cells, thallium flux | Potassium channel subfamily K member 9 (Homo sapiens), Q9NPC2 | FluxOR thallium flux fluorescence; stronger effect = lower value | B-score at 10 µM | hit rate 1.2% among 310,000 | AID 488922, 2010;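 active = ratio B-score over 3 SD below the library mean, with starting fluorescence within 5 SD of its mean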;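 note: negative B-score means less thallium flux so channel inhibition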
KCNQ1 block = inhibitors of human KCNQ1 channel, primary screen, cell-based, thallium flux, high-throughput; hit rate 1.3% among 310,000; AID 2642, 2010; CHO-K1 KCNQ1, FluxOR thallium flux fluorescence; stronger effect = higher value; Potassium voltage-gated channel subfamily KQT member 1 (Homo sapiens), P51787; B-score at 10 µM;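 active = compounds whose thallium flux B-score, printed positive for inhibition, exceeds three library SD while starting fluorescence stays within three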;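 note: channel opened by potassium depolarization with thallium stimulus after 20 min compound exposure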
KCNK3 inh = human KCNK3 channel inhibitors, primary screen, CHO cells, FluxOR thallium flux, B-score. AID 602410, 2012. B-score at 10 µM. FluxOR fluorescence; stronger effect = lower value. hit rate 0.84% among 340,000;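 active = B-score under library mean minus 4 SD, starting fluorescence ratio at most library mean plus 5 SD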;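 note: more negative B-score means stronger inhibition of thallium flux through KCNK3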
Target sequence (O14649 whole entry, looked up): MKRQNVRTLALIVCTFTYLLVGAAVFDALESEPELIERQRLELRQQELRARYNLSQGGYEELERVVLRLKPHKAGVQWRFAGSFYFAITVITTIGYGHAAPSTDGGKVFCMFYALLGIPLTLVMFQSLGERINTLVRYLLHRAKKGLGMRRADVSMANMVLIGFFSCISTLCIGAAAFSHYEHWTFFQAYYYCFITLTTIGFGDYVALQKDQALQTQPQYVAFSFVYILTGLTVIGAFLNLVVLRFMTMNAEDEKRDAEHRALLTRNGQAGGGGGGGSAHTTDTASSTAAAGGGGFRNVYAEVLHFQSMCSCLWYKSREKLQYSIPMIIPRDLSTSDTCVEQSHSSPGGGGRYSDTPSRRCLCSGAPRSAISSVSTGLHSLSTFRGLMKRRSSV
hERG rescue = hERG rescue from dofetilide block, primary screen, cell-based, CHO-hERG, FluxOR thallium flux, dofetilide IC70. Voltage-gated inwardly rectifying potassium channel KCNH2 (Homo sapiens), Q12809. dofetilide IC70 present. activation (rescue from dofetilide block), less the hit threshold, % at 10 µM. hit rate 0.51% among 310,000;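 active = activation above the mean of controls blocked by dofetilide plus 5 SD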;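 note: thallium influx through hERG after potassium depolarization seen as dye fluorescence rise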
Numbers without * were called inactive; i = inactive; nt = not tested or not shown. The list is not random: actives were taken first. Their share in the collection is about 3.8%.

SMILES | KCNQ1 pot | Kir21 block | KCNK9 inh | KCNQ1 block | KCNK3 inh | hERG rescue
C/C(CC(=O)Nc1ccc(Cl)cc1Cl)=N\NC(=O)c1ccncc1 | i | 0.24 | i | i | i | -6
CC(C)OC(=O)c1cc(NC(=S)Nc2ccc([N+](=O)[O-])cc2)cc(C(=O)OC(C)C)c1 | i | 2.1 | i | 10* | i | -18
Cc1cc(NS(=O)(=O)c2ccccc2)c(C)c(Cl)c1O | i | -5.8* | i | i | i | -16
COc1ccccc1CCC(=O)OCC(=O)Nc1cc(C)nn1-c1ccccc1 | i | -1 | i | i | i | -11
COc1ccc(CCN(C(=O)Cn2nnc3ccccc32)C(C(=O)NCC2CCCO2)c2ccncc2)cc1OC (stereo not drawn) | i | 0.25 | i | i | i | 39*
CNc1ccccc1C(=O)OC(C)C(=O)Nc1ccc(Cl)cn1 (stereo not drawn) | 12* | 0.23 | i | i | i | -8
COc1ccc(C(=O)C2CCN(C(=O)c3ccc(F)cc3)CC2)cc1 | i | 0.34 | i | i | i | -9
CCOC(=O)c1c(C)[nH]c(C)c1C(=O)COC(=O)c1cc2ccccc2cc1OC | i | -2.8 | -7.7* | i | i | -8
Cc1cc(C)c2c(N)c(C(=O)c3ccc(Cl)cc3)sc2n1 | i | -2 | i | i | i | -3
Cc1ccc(NC(=O)c2c(Cl)n(C)c3ccccc23)cc1 | i | 0.98 | -7.1* | i | i | -3
C[n+]1c2n(c3ccccc31)N=C(c1ccc(-c3ccccc3)cc1)CS2 | i | -2.9 | i | 12* | i | -25
N=c1c2c(-c3ccccc3)c(-c3ccccc3)n(Cc3ccco3)c2ncn1CCN1CCOCC1 | i | -5.3* | i | i | i | -14
Cc1ccsc1/C=N/NC(=O)c1ccccn1 | i | 0.58 | i | i | i | 4.7*
CC1(C(=O)O)CCC(C(=O)NC2CCCCC2)C1(C)C (stereo not drawn) | i | 0.01 | -7.6* | i | i | 1
NC(CCCCc1ccccc1)c1cccc2ccccc12 (stereo not drawn) | i | -11* | i | i | nt | -19
CCCN(CCC)C(=O)C(c1ccccc1)C1(O)CCCCC1 (stereo not drawn) | nt | nt | nt | nt | -8.9* | nt
COc1ccc(C(CCNCc2ccc(OC)c(OC)c2)c2ccc(F)cc2)cc1 (stereo not drawn) | i | -4.5* | i | i | i | -14
CC(=O)Nc1sc2c(c1C#N)CCC(C)C2 (stereo not drawn) | i | 2 | i | i | i | -6
CCSc1nnc(NC(=O)[C@H](C)NC(=O)c2ccccc2Cl)s1 | i | -0.02 | i | i | i | -8
COc1cccc(-c2nnc(NC(=O)C3CCCCC3)o2)c1 | i | 1.1 | i | i | i | -6
O=C(NCc1cccc(Br)c1)c1cc(-c2ccccc2)nn1CC1CC(c2cccc([N+](=O)[O-])c2)=NO1 (stereo not drawn) | i | -0.61 | -7.1* | i | i | -14
O=S(=O)(NCc1cn2ccsc2n1)c1ccc(Oc2ccccc2)cc1 | i | -1.8 | i | i | i | -6
COc1ccc2nc(SCC(=O)O)nc(C)c2c1 | nt | nt | nt | nt | i | nt
O=C(Nc1cccc(N=Cc2cc(Cl)cc(Br)c2O)c1)c1ccco1 | 17* | 0.05 | i | i | i | 4
O=C(NC1CC1)C1CCC(=O)N1C1CCCC1 (stereo not drawn) | i | -1.1 | i | i | i | 5.2*
SMILES | KCNQ1 pot | Kir21 block | KCNK9 inh | KCNQ1 block | KCNK3 inh | hERG rescue
Cn1c(O)c(N=NC(=O)C2COc3ccccc3O2)c2ccccc21 (stereo not drawn) | i | 0.25 | i | i | i | -6
CC(C)Cc1ccc(C(C)C(N)=NCCc2ccccc2)cc1 (stereo not drawn) | i | -7.5* | i | 9* | i | -22
O=C1C2C3C=CC(C3)C2C(=O)N1/N=C/c1cc(Br)cc([N+](=O)[O-])c1O (stereo not drawn) | i | 2.2 | i | 7* | i | -6
COc1cc(/C=C(\C#N)c2nc3ccccc3o2)ccc1O | i | -6.9 | i | i | i | -13
CCOC(=O)c1c(NC(=O)CSc2nnc3c(Cl)cc(Cl)cn23)sc2c1CCC2 | i | -4.3* | i | i | i | -8
CCC(C)c1ccccc1OCCCNC1CCCC1 (stereo not drawn) | i | -5.9* | i | i | i | -8
O=C(CSc1nnc(-c2ccncc2)n1Cc1ccco1)Nc1ccccc1F | i | -1.6 | -6.9* | i | i | -6
COc1cccc(Oc2ccc(C(F)(F)F)cc2NC(=O)c2cccc(F)c2)c1 | i | -0.26 | i | i | i | -12
Cc1ccc(C)c(NC(=O)CN(C)C(=O)c2cc(C3CC3)nn2-c2ccccc2)c1 | nt | nt | nt | nt | i | nt
COC(=O)c1cc2c(-c3ccccc3)cc3ccccn3c-2c1C(=O)OC | i | -0.28 | i | i | -8.9* | -6
Cc1ccccc1CSCC(=O)Nc1ccccc1-c1ccccc1 | i | -6.9* | i | i | i | -3
CCOc1ccc(-n2c(SCC(=O)Nc3nccs3)nnc2-c2ccoc2C)cc1 | i | -0.03 | i | i | i | -6
Cc1ccc(CNC(=O)c2ccc(C)s2)cc1 | i | 2.2 | i | i | i | -12
CSc1cccc(NC(=O)CSc2ncccc2C(=O)Oc2cccc([N+](=O)[O-])c2)c1 | i | 0.49 | i | i | i | -6
O=C(O)c1ccccc1C(c1ccccc1)c1ccccc1O (stereo not drawn) | nt | nt | nt | nt | i | nt
N#CC1=C(N)C(C#N)(C#N)C(c2ccc[nH]2)C2CCCC=C12 (stereo not drawn) | i | -4.9* | i | i | i | 2
O=[N+]([O-])c1ccc2nc(NS(=O)(=O)c3ccc(Cl)cc3)sc2c1 | i | -1.4 | i | i | i | -2
COc1ccc(C(CC(=O)Nc2ccc(F)cc2)c2ccccc2)cc1 (stereo not drawn) | i | -0.67 | i | i | i | -8
Cc1nc(N2CCN(C(=O)c3ccco3)CC2)c2c3c(sc2n1)CCCC3 | i | -1.4 | i | i | i | -15
Cc1ccnc(NC(=O)CNC(=O)c2ccc3ccccc3c2)c1 | i | 1.1 | i | i | i | -19
